We go through 24 compounds from ChEMBL document CHEMBL3611988, “Design and synthesis of 4-benzylpiperidine carboxamides as dual serotonin and norepinephrine reuptake inhibitors” (Bioorg Med Chem, 2015).

Holding throughout (type): cell-based
For assay [1], the target named is T1, Sodium-dependent serotonin transporter (Homo sapiens, UniProt P31645). In words: Inhibition of human SERT expressed in HEK293 cells assessed as reduction of serotonin reuptake using [3H]-SERT at 1 uM after 15 mins by liquid scintillation counting relative to venlafaxine HCl. Put shortly:
(§1)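 HEK-293 cells stably transfected with hSERT or hNET, grown at 37 °C in 5% CO2, seeded in poly-lysine-coated 24-well plates for 24 h. Washed, then preincubated with test drug in uptake buffer (Tris/HEPES, NaCl, KCl, CaCl2, MgSO4, ascorbic acid, glucose; pH 7.1) at 37 °C for 15–20 min. Radiolabelled substrate added at 20 nM final for about 5 min at 37 °C. Cells washed three times with ice-cold buffer and lysed in 1% SDS.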
Target sequence in this assay (P31645 whole entry, looked up): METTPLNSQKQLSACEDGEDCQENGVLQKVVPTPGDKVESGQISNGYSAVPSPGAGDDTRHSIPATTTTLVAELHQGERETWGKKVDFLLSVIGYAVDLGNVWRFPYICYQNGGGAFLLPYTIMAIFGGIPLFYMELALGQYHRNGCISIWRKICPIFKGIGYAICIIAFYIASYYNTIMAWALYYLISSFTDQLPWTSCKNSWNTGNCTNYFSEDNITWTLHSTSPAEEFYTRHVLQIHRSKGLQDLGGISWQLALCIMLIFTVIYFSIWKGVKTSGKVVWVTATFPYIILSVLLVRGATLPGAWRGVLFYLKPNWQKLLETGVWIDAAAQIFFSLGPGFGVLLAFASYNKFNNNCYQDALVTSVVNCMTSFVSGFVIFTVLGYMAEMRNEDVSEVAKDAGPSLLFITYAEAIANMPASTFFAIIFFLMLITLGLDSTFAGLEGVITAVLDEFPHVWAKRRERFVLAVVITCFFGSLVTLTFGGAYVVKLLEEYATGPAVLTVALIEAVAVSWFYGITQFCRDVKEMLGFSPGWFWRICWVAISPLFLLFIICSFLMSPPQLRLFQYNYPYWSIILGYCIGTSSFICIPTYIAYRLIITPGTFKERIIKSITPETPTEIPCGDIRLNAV

For assay [2], the target named is T2, Sodium-dependent noradrenaline transporter (Homo sapiens, UniProt P23975). In words: Inhibition of human NET expressed in HEK293 cells assessed as reduction of […] reuptake using [3H]-NET at 3 uM after 15 mins by liquid scintillation counting relative to venlafaxine HCl. The procedure, abridged: as §1
Assay [3] addresses T1, Sodium-dependent serotonin transporter. Put plainly: Inhibition of human SERT expressed in HEK293 cells assessed as reduction of serotonin reuptake using [3H]-SERT after 15 mins by liquid scintillation counting.
Target sequence in this assay (P31645 whole entry): as the sequence (P31645 whole entry, looked up) above
For assay [4], the target named is T2, Sodium-dependent noradrenaline transporter. Put plainly: Inhibition of human NET expressed in HEK293 cells assessed as reduction of […] reuptake using [3H]-NET after 15 mins by liquid scintillation counting. Put shortly:
as §1

Assay [5] has the same target. Put plainly: Inhibition of human NET expressed in HEK293 cells assessed as reduction of […] reuptake using [3H]-NET at 1 uM after 15 mins by liquid scintillation counting relative to GBR-12909. Put shortly: as §1

T2 sequence (P23975 whole entry): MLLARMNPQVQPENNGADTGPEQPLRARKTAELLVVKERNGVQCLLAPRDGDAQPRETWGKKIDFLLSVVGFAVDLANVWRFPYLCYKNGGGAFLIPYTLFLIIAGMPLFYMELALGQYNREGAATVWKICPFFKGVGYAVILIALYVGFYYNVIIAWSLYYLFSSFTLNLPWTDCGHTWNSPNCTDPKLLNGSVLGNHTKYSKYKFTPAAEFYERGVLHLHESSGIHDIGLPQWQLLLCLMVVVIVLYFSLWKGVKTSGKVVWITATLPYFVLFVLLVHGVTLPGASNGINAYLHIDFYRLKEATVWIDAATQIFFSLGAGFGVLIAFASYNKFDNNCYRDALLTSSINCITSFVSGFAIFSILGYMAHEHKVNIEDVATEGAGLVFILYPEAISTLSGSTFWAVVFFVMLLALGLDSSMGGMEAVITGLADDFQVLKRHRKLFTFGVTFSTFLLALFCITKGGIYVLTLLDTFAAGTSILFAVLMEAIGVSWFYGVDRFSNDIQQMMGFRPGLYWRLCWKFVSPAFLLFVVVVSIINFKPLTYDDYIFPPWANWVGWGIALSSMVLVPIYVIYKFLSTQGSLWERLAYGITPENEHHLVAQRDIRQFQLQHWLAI

A word on the IC50: it is the midpoint of a concentration-inhibition curve. `O=C(NCCCN1CCC(Cc2ccccc2)CC1)c1cc2ccccc2s1`: the Ratio was found to be 1.1 in assay [1] and 1.8 in assay [2]. Besides, the IC50 is 449 nM in assay [3] and 4750 nM in assay [4].

On to `O=C(NCCN1CCC(Cc2ccccc2)CC1)c1cccc2ccccc12`, for which the values for the Ratio in assay [1] and in assay [5] were 0.91 and 0.1, respectively.

In the case of `O=C(NCCCN1CCC(Cc2ccccc2)CC1)c1ccc2cc(Br)ccc2c1`, the Ratio in assay [1] was 1.11; in assay [5] it was 0.94. Moreover, the IC50 in assay [3] worked out at 1910 nM; in assay [4], 885 nM.

Take `O=C(NCCCN1CCC(Cc2ccccc2)CC1)c1cc2ccccc2o1`: the results for the Ratio in assay [1] and in assay [2] were 0.84 and 1.54, respectively. The IC50 in assay [3] turned out to be 500 nM; in assay [4], 621 nM.

With `O=C(NCCCN1CCC(Cc2ccccc2)CC1)c1cc2ccccc2[nH]1`, the Ratio in assay [1] was 0.84; in assay [2], 1.72. For the same compound, the IC50 turned out to be 546 nM in assay [3] and 268 nM in assay [4].

Consider `O=C(NCCN1CCC(Cc2ccccc2)CC1)c1ccc2cc(Br)ccc2c1`, for which the values for the Ratio in assay [1] and in assay [5] were 0.51 and 0.83, respectively.

Consider `O=C(NCCN1CCC(Cc2ccccc2)CC1)c1ccc2ccccc2n1`, for which the Ratio in assay [1] was 1.03; in assay [5], 0.53. For the same compound, the IC50 is 786 nM in assay [3] and 275 nM in assay [4].

On to `O=C(NCCCN1CCC(Cc2ccccc2)CC1)c1cccc2ccccc12`, for which the Ratio in assay [1] stood at 0.6; in assay [5], 1.32.

With `O=C(NCCN1CCC(Cc2ccccc2)CC1)c1cc2ccccc2s1`, the Ratio turned out to be 0.77 in assay [1] and 1.92 in assay [2].

Regarding `O=C(NCCN1CCC(Cc2ccccc2)CC1)c1ccc(-c2ccccc2)cc1`, the Ratio in assay [1] is 0.98; in assay [2], 1.49. Also, the figures for the IC50 in assay [3] and in assay [4] were 986 nM and 472 nM, respectively.

Turning to `O=C(NCCCN1CCC(Cc2ccccc2)CC1)c1cc(Cl)cc(Cl)c1`, the Ratio in assay [1] was determined as 0.83; in assay [5], 1.12. The IC50 in assay [3] amounted to 422 nM; in assay [4] it was 267 nM.

Take `O=C(NCCCN1CCC(Cc2ccccc2)CC1)C(c1ccc(Cl)cc1)c1ccc(Cl)cc1`: the Ratio in assay [1] was determined as 0.19; in assay [2], 1.37.

With `COc1ccc2cc(C(=O)NCCN3CCC(Cc4ccccc4)CC3)ccc2c1`, the Ratio in assay [1] is 0.63; in assay [2] it was 1.97.

As for `O=C(NCCN1CCC(Cc2ccccc2)CC1)c1ccc2ccccc2c1`, the Ratio in assay [1] was determined as 0.8; in assay [5], 1.27.

Consider `O=C(NCCN1CCC(Cc2ccccc2)CC1)C(c1ccc(Cl)cc1)c1ccc(Cl)cc1`, for which the Ratio in assay [1] came to 0.4; in assay [2], 1.54.

As for `O=C(NCCN1CCC(Cc2ccccc2)CC1)c1cc(Cl)cc(Cl)c1`, the Ratio amounted to 0.64 in assay [1] and 1 in assay [5].

With `COc1ccc2cc(C(=O)NCCCN3CCC(Cc4ccccc4)CC3)ccc2c1`, the Ratio was 0.98 in assay [1] and 1 in assay [5]. The half-maximal inhibitory concentration (IC50) in assay [3] came out at 323 nM; in assay [4], 238 nM.

`O=C(NCCN1CCC(Cc2ccccc2)CC1)C(c1ccccc1)c1ccccc1`: the Ratio in assay [1] turned out to be 0.29; in assay [2], 1.04.

Consider `O=C(NCCN1CCC(Cc2ccccc2)CC1)c1cc2ccccc2[nH]1`, for which the Ratio in assay [1] came out at 0.58; in assay [2], 1.49.

Regarding `O=C(NCCCN1CCC(Cc2ccccc2)CC1)c1ccc2ccccc2n1`, the figures for the Ratio in assay [1] and in assay [2] were 0.85 and 0.62, respectively.

For `O=C(NCCCN1CCC(Cc2ccccc2)CC1)c1ccc2ccccc2c1`, the Ratio was determined as 0.95 in assay [1] and 1.03 in assay [5]. Besides, the IC50 was found to be 108 nM in assay [3] and 342 nM in assay [4].

On to `O=C(NCCCN1CCC(Cc2ccccc2)CC1)c1ccc(-c2ccccc2)cc1`, for which the Ratio in assay [1] came out at 1.01; in assay [2], 1.59. Besides, the IC50 in assay [3] amounted to 56 nM; in assay [4], 153 nM.

As for `O=C(NCCN1CCC(Cc2ccccc2)CC1)c1cc2ccccc2o1`, the Ratio in assay [1] stood at 0.78; in assay [2], 1.09.

In the case of `O=C(NCCCN1CCC(Cc2ccccc2)CC1)C(c1ccccc1)c1ccccc1`, the Ratio in assay [1] was determined as 0.26; in assay [2], 1.19.
